These results are taken from ChEMBL document CHEMBL1124175, “Stereoisomers of allenic amines as inactivators of monoamine oxidase type B. Stereochemical probes of the active site” (J Med Chem, 1988).

Data set [1] has as its target T1, Amine oxidase [flavin-containing] B (Bos taurus, UniProt P56560).
T1 sequence (P56560 whole entry): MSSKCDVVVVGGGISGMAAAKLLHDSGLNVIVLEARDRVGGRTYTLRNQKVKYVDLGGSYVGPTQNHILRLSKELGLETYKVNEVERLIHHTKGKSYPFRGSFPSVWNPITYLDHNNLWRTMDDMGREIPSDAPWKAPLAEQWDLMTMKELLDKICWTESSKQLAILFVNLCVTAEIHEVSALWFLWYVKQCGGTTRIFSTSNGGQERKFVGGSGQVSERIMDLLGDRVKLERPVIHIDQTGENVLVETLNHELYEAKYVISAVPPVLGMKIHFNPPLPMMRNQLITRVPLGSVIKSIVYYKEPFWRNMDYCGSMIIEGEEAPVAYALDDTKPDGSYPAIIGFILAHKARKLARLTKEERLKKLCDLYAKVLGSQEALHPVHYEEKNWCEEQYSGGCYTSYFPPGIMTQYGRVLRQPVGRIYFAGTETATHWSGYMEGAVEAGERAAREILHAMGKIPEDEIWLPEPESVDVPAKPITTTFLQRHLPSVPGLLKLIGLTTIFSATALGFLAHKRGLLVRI
As to the kind of experiment: Kinetic parameter for the time dependent inhibition of Bovine liver Monoamine Oxidase B at 25 degrees C (pH= 7.4). The conditions noted are these: cattle; for kinact: read-out: k2 (converted). An outline of the steps:
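Purified beef liver mitochondrial MAO (0.02 unit) was preincubated at 25 °C in 50 mM potassium phosphate, pH 7.4, with allenic amine (1 µM-10 mM). Aliquots taken over time were assayed in duplicate for residual activity against benzylamine at 250 nm. kobsd came from nonlinear fit to E = E0 exp(-kobsd t) + E∞, and k2 and Ki by Kitz-Wilson analysis. For slow inactivators, k2 came from kobsd at one concentration plus a separately measured competitive Ki.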

Data set [2] concerns the target T1, Amine oxidase [flavin-containing] B. As to the kind of experiment: In vitro inhibition of bovine monoamine oxidase B. The essentials: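 Beef liver mitochondrial MAO was purified and assayed spectrophotometrically in 67 mM potassium phosphate, pH 7.2, at 25 °C. MAO (0.002 unit) was run with benzylamine hydrochloride (100, 200, 300 or 400 µM) and inhibitor at various concentrations. Initial rates of benzaldehyde formation were read at 250 nm, four replicates per combination, and competitive Ki was fitted from the initial rates.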

The target is the same in data set [3]. As to the kind of experiment: Inhibitory activity against Monoamine Oxidase B of Bovine liver in competitive inhibition assay at 25 degree C (pH=7.4).
Data set [4] deals with T2, Amine oxidase [flavin-containing] B (Rattus norvegicus, UniProt P19643).
T2 sequence (P19643 whole entry): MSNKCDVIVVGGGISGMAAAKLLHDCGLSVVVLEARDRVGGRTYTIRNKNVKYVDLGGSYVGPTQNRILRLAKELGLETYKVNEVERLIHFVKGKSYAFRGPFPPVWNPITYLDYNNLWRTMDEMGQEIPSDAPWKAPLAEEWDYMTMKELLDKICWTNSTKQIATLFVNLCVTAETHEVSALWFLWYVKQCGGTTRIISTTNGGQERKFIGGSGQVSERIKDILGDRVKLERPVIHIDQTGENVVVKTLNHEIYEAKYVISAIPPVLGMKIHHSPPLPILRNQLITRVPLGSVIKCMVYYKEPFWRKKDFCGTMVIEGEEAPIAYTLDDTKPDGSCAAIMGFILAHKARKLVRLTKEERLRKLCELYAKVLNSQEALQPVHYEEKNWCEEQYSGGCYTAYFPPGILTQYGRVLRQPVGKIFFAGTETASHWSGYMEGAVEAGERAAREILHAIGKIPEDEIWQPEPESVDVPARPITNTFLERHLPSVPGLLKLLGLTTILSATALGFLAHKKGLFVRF
In words: Competitive inhibition of Rat liver Monoamine Oxidase B at 37 degree C (pH= 7.4).

Data set [5] is filed under the species Bos taurus. As to the kind of experiment: Competitive inhibition of Bovine liver MAO-B at […]. Format: functional.
Data set [6] has as its target T2, Amine oxidase [flavin-containing] B. As to the kind of experiment: Competitive inhibition of Rat liver Monoamine Oxidase B at 30 degree C (pH= 7.2).

Broadly, the Ki is a dissociation constant, usually derived from enzyme kinetics or from competition with a known ligand. A higher Ki goes with a looser hold on the target.

On to `CC=C=CCN(C)C[C@H](C)c1ccccc1` (mixture of isomers), for which the kinact in data set [1] was 0.00015 s⁻¹. Moreover, the affinity in data set [2], expressed as Ki, was 180 µM.

In turn, `CC=C=CCN(C)[C@H](C)c1ccccc1` (stereo in doubt) came in with a k2 in data set [1] of 0.61 min⁻¹. In data set [2], this compound returned a Ki of 730 µM. Regarding `CC=C=CCN(C)C[C@@H](C)c1ccccc1` (mixture of isomers), the kinact in data set [1] was 0.000117 s⁻¹. Besides, the Ki in data set [2] turned out to be 690 µM.

On to `CC=C=CCN(C)[C@H](C)c1ccccc1` (mixture of isomers), for which the kinact in data set [1] is 0.00733 s⁻¹. This compound also had a Ki in data set [2] of 1800 µM. The compound `CC=C=CCN(C)CCc1ccccc1` (stereo in doubt; 4 (R)) came in with a k2 in data set [1] of 0.99 min⁻¹. This compound also displayed a Ki in data set [2] of 430 µM. For `CC=C=CCN(C)[C@@H](C)c1ccccc1` (mixture of isomers), in that order: 0.012 min⁻¹ and 2600 µM. `CN[C@H](C)c1ccccc1` gave a Ki in data set [3] of 630 µM. In data set [3], `CN[C@@H]1CCCc2ccccc21` had a Ki of 12 µM. With `CN[C@@H](C)Cc1ccccc1` [METHAMPHETAMINE], the Ki in data set [3] was determined as 550 µM; in data set [4], 270 µM.

On to `CC=C=CCN(C)[C@@H](C)c1ccccc1` (stereo in doubt), for which the kinact in data set [1] is 0.000117 s⁻¹. Moreover, in data set [2], the inhibition constant Ki was 1100 µM.

Consider `C[C@@H](N)c1ccccc1`, for which the affinity in data set [2], expressed as Ki, was 190 µM. Compound `CC=C=CCN(C)[C@H]1CCCc2ccccc21` (mixture of isomers) registered a k2 in data set [1] of 0.012 min⁻¹. In data set [2], this compound gave a Ki of 150 µM. Regarding `CC=C=CCN(C)C` (stereo in doubt; 1 (R)), the kinact in data set [1] was 0.00367 s⁻¹. In data set [2], this compound registered a Ki of 59 µM. `CN[C@H]1CCCc2ccccc21`: in data set [3], the Ki was determined as 1.4 µM. Turning to `CC=C=CCN(C)[C@H]1CCCc2ccccc21` (stereo in doubt), the k2 in data set [1] was 0.0006 min⁻¹. Besides, in data set [2], the Ki came to 150 µM.

For the compound `CC=C=CCN(C)Cc1ccccc1.O=C(O)C(=O)O` (stereo in doubt; 2 (R)), the k2 in data set [1] is 1 min⁻¹. Further, in data set [2], the Ki turned out to be 200 µM. For `C[C@H](N)c1ccccc1`, the Ki in data set [5] stood at 150 µM; in data set [3] it was 520 µM. In data set [1], `CC=C=CCN(C)CCc1ccccc1` (stereo in doubt; 4 (S)) registered a k2 of 0.13 min⁻¹. Besides, the Ki in data set [2] was determined as 650 µM. In the case of `CC=C=CCN(C)[C@@H]1CCCc2ccccc21` (mixture of isomers), in data set [1], the k2 is 0.13 min⁻¹. Affinity in data set [2] was put at a Ki of 250 µM. With `CC=C=CCN(C)[C@@H]1CCCc2ccccc21` (stereo in doubt), in data set [1], the k2 came to 0.8 min⁻¹. This compound also registered a Ki in data set [2] of 200 µM. Take `C[C@H](N)Cc1ccccc1` [DEXTROAMPHETAMINE]: the Ki in data set [3] was determined as 300 µM; in data set [4], 160 µM; in data set [6], 580 µM. For the compound `CN[C@H](C)Cc1ccccc1`, the Ki in data set [3] came out at 800 µM; in data set [4], 550 µM. For the compound `CC=C=CCN(C)Cc1ccccc1.O=C(O)C(=O)O` (stereo in doubt; 2 (S)), the k2 in data set [1] came to 0.16 min⁻¹. Affinity in data set [2] was put at a Ki of 820 µM.

Take `CN[C@@H](C)c1ccccc1`: affinity in data set [3] was put at a Ki of 1600 µM. On to `C[C@@H](N)Cc1ccccc1` [LEVAMFETAMINE], for which the Ki amounted to 380 µM in data set [3], 180 µM in data set [4] and 760 µM in data set [6]. `CC=C=CCN(C)C` (stereo in doubt; 1 (S)) came in with a k2 in data set [1] of 0.29 min⁻¹. Further, in data set [2], the Ki was found to be 100 µM.
